# Assay results published in ChEMBL document CHEMBL5107979, “Encoding BRAF inhibitor functions in protein degraders” (RSC Med Chem, 2022).
# Active and inactive are the calls of the source. No cut-off for these calls is given here.
# Tests used:
# [1] = target: Serine/threonine-protein kinase B-raf (Homo sapiens, UniProt P15056, V600E); assay: Inhibition of BRAF V600E mutant (unknown origin) using MEK1 (K97R) as substrate in presence of [gamma-33P]ATP by radiometric assay
# [2] = test system: von Hippel-Lindau disease tumor suppressor/Serine/threonine-protein kinase B-raf (Homo sapiens), P15056+P40337 [V600E]; assay: Protac activity at VHL/BRAF V600E mutant degradation in human SK-MEL-28 cells harboring wild type NRAS assessed as remaining BRAF V600E level at 1 uM incubated for 4 hrs by densitometric analysis; type: cell-based
# Method in brief: (§1)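 SK-MEL-28 melanoma cells (STR-authenticated, mycoplasma-free) in DMEM + 10% FCS, 37°C, 5% CO2; 100,000 cells/well seeded, grown 48 h, then compound-treated as indicated. Lysis in D0.4 buffer (HEPES pH 7.5, 0.4 M KCl, Triton X-100, EDTA) with protease/phosphatase inhibitors. Lysates run on 4-12% Bis-Tris gels and blotted to PVDF. LI-COR imaging; BRAF densitometry normalised to loading control, expressed relative to DMSO.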
# [3] = Plasma protein binding in human at 0.5 mg/ml by HPLC analysis; type: ADME, cell-free; settings: read-out: PPB (converted)
# Method in brief: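 HSA column (50 × 3 mm, 5 μm), 30 °C; samples 0.5 mg/mL in MeCN/DMSO 9:1, 2 μL injected. 50 mM ammonium acetate pH 7.4 to 30% iPrOH gradient over 5.4 min, held to 18 min; 1.0 mL/min, UV 254 nm. Log retention times calibrated to ten reference drugs' logK (R² = 0.94), converted to %PPB.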
# SK-MEL-28 [4] = assay: Inhibition of ERK signalling pathway in human SK-MEL-28 cells harboring BRAF V600E mutant/wild type NRAS assessed as reduction in phosphorylated ERK level at 0.1 to 10 uM incubated for 4 hrs by densitometric analysis; type: cell-based; settings: dose 0.1-10 µM
# Method in brief: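 SK-MEL-28 melanoma in DMEM/10% FCS, plated 100,000 cells/well, grown 48 h, treated 4 h at indicated doses. Lysates (HEPES pH 7.5, 0.4 M KCl, 0.4% Triton X-100, protease/phosphatase inhibitors) immunoblotted on PVDF, imaged by LI-COR; densitometry normalised to loading control, relative to DMSO; mean of five independent repeats for dose-response.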
# [5] = Distribution coefficient, logD of compound at pH 7.4 by chromatographic method; type: physicochemical; settings: octanol/water
# Method in brief: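 Chromatographic retention-time method at pH 7.4, calibrated against six reference drugs (atenolol, metoprolol, labetalol, diltiazem, triphenylene, permethrin) of known logD7.4 (R² = 0.99); mean analyte retention times converted via calibration line. At least two independent measurements per analyte.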
# SK-MEL-28 [6] = assay: Anticancer activity against human SK-MEL-28 cells assessed as reduction in cell viability incubated for 120 hrs by CellTiter-Glo luminescent assay; type: functional, cell-based
# Method in brief: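 SK-MEL-28 in DMEM with 10% FCS, 37°C, 5% CO2; seeded 400 cells/well in 384-well plates. T0 CellTiter-Glo reading taken at 24 h on a parallel plate; compounds dispensed acoustically, 5 days incubation, then CellTiter-Glo luminescence. Normalised to DMSO; GI50 by four-parameter log(inhibitor) vs response fit; mean±s.d., n=3.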
# [7] = test system: von Hippel-Lindau disease tumor suppressor/Serine/threonine-protein kinase B-raf (Homo sapiens), P15056+P40337 [V600E]; assay: Protac activity at VHL/BRAF V600E mutant degradation in human SK-MEL-28 cells harboring wild type NRAS assessed as remaining BRAF V600E level at 10 uM incubated for 24 hrs by densitometric analysis; type: cell-based; method in brief: as §1
# [8] = test system: von Hippel-Lindau disease tumor suppressor/Serine/threonine-protein kinase B-raf (Homo sapiens), P15056+P40337 [V600E]; assay: Protac activity at VHL/BRAF V600E mutant degradation in human SK-MEL-28 cells harboring wild type NRAS assessed as remaining BRAF V600E level at 0.1 to 10 uM incubated for 4 hrs by densitometric analysis; type: cell-based; settings: dose 0.1-10 µM; method in brief: as §1
# SK-N-AS [9] = assay: Effect on ERK signalling pathway in human SK-N-AS harboring wild type BRAF/NRAS […] mutant assessed as BRAF level at 0.1 to 10 uM incubated upto 24 hrs by western blot analysis; type: functional, cell-based; settings: dose 0.1-10 µM
# Method in brief: (§2)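 SK-N-AS neuroblastoma (NRAS mutant), DMEM/10% FCS, plated 100,000 cells/well, grown 48 h, then treated 4 h at indicated doses or 24 h at 10 μM. Lysed in HEPES pH 7.5/KCl/Triton buffer with protease and phosphatase inhibitors; SDS-PAGE, PVDF transfer, LI-COR imaging; densitometry normalised to loading control, relative to DMSO.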
# SK-N-AS [10] = assay: Effect on ERK signalling pathway in human SK-N-AS harboring wild type BRAF/NRAS […] mutant assessed as phosphorylated ERK level at 0.1 to 10 uM incubated upto 24 hrs by western blot analysis; type: functional, cell-based; settings: dose 0.1-10 µM; method in brief: as §2
# Sequence of Serine/threonine-protein kinase B-raf (P15056 2-766 V600E limits assumed): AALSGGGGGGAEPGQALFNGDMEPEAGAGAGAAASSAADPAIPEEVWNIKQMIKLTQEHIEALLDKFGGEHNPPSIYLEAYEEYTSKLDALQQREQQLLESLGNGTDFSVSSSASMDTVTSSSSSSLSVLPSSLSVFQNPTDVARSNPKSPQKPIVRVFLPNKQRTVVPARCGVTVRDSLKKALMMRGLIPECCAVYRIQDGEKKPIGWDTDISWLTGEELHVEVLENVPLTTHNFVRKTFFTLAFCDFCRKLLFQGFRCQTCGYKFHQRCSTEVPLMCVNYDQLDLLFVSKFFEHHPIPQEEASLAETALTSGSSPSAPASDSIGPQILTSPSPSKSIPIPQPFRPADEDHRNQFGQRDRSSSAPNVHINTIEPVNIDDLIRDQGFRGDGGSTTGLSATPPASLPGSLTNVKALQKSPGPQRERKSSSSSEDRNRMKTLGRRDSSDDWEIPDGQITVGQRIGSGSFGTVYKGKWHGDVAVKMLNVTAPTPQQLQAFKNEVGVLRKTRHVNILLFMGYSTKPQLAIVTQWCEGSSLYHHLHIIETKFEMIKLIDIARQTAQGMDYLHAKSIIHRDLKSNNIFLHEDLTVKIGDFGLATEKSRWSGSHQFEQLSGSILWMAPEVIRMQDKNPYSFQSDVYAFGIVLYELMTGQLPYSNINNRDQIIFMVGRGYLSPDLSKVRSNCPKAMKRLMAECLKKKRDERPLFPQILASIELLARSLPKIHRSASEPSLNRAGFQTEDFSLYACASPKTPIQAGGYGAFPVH
SMILES,IC50 [1] [nM],Remaining BRAF V600E level [2] [%],fraction unbound at 0.5 mg/ml [3],inhibition (SK-MEL-28 [4]),chromatographic logD [5],Activity (SK-MEL-28 [6]),Activity [7],Activity [8],Activity (SK-N-AS [9]),Activity (SK-N-AS [10])
CCCS(=O)(=O)Nc1ccc(F)c(C(=O)c2c[nH]c3ncc(-c4ccc(C(=O)NCCOCCOCCOCCOc5cc(-c6scnc6C)ccc5CNC(=O)[C@@H]5C[C@@H](O)CN5C(=O)[C@H](C(C)C)N5Cc6ccccc6C5=O)cc4)cc23)c1F,3.4,73,0.04,Active,2.5,,,,,
CCCS(=O)(=O)Nc1ccc(F)c(C(=O)c2c[nH]c3ncc(-c4ccc(CNC(=O)CCCCOCCOCCOCCOc5cc(-c6scnc6C)ccc5CNC(=O)[C@@H]5C[C@@H](O)CN5C(=O)[C@H](C(C)C)N5Cc6ccccc6C5=O)cc4)cc23)c1F,3.8,77,0.04,Active,2.7,,,,,
CCN(C)S(=O)(=O)Nc1ccc(F)c(C(=O)c2c[nH]c3ncc(-c4cnc(N5CCN(CC(=O)N[C@H](C(=O)N6C[C@H](O)C[C@H]6C(=O)N[C@@H](C)c6ccc(-c7scnc7C)cc6)C(C)(C)C)CC5)nc4)cc23)c1F,,> 95,0.04,,3.2,,,,,
CCN(C)S(=O)(=O)Nc1ccc(F)c(C(=O)c2c[nH]c3ncc(-c4ccc(N5CCN(CC(=O)N[C@H](C(=O)N6C[C@H](O)C[C@H]6C(=O)NCc6ccc(-c7scnc7C)cc6)C(C)(C)C)CC5)cc4)cc23)c1F,,52,0.04,,3.2,Active,Active,,,
CCCS(=O)(=O)Nc1ccc(F)c(C(=O)c2c[nH]c3ncc(-c4ccc(C(=O)NCCOCCOCC(=O)N[C@H](C(=O)N5C[C@H](O)C[C@H]5C(=O)NCc5ccc(-c6scnc6C)cc5)C(C)(C)C)cc4)cc23)c1F,8.5,> 95,0.05,Active,2.3,,,,,
CCCS(=O)(=O)Nc1ccc(F)c(C(=O)c2c[nH]c3ncc(-c4ccc(C(=O)NCCOCCOCCOCCCCC(=O)N[C@H](C(=O)N5C[C@H](O)C[C@H]5C(=O)NCc5ccc(-c6scnc6C)cc5)C(C)(C)C)cc4)cc23)c1F,0.31,> 95,0.05,Active,2.4,,,,,
CCCS(=O)(=O)Nc1ccc(F)c(C(=O)c2c[nH]c3ncc(-c4ccc(N5CCN(CC(=O)N[C@H](C(=O)N6C[C@H](O)C[C@H]6C(=O)NCc6ccc(-c7scnc7C)cc6)C(C)(C)C)CC5)cc4)cc23)c1F,,46,0.04,,2.9,,,Active,Active,Active
CCCS(=O)(=O)Nc1ccc(F)c(C(=O)c2c[nH]c3ncc(-c4ccc(CNC(=O)CCCCOCCCCOCCCCOc5cc(-c6scnc6C)ccc5CNC(=O)[C@@H]5C[C@@H](O)CN5C(=O)[C@H](C(C)C)N5Cc6ccccc6C5=O)cc4)cc23)c1F,10,77,0.04,Active,3.6,,,,,
O=C1Nc2ccc(I)cc2C1=Cc1cc(Br)c(O)c(Br)c1 [GW305074X],,,,,2.3,,,,,
CCCS(=O)(=O)Nc1ccc(F)c(C(=O)c2c[nH]c3ncc(-c4ccc(C(=O)NCCCCCCOCCCCCOCCCCC(=O)N[C@H](C(=O)N5C[C@H](O)C[C@H]5C(=O)NCc5ccc(-c6scnc6C)cc5)C(C)(C)C)cc4)cc23)c1F,48,> 95,0.04,Active,3.7,,,,,
